# Bioassay records (PubChem)
# The sample as a whole holds a higher share of hits than the screen did.
# HSF-1 act = increases HSF-1 driven luciferase reporter signal; AID 504408; 300,000 tested, 1.7% active; NIH3T3-HGL HSF-1 luciferase reporter, MG132, 8 h; 100% = twice DMSO control signal; activation, % at 9 µM;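 active = mean replicate activation of at least 50% with a set share of replicates each reaching 50%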;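 also: 0% = median of the neutral control wells and 100% = twice that signal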
# HSF1 inh = HSF1 inhibition; NIH3T3-HGL HSE-luciferase, MG132-induced, luminescence 8 h; active compounds read low; 300,000 tested, 0.77% active; AID 2098; activity change, negative = inhibition, % at 7.5 µM (by protocol);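 active = more than half of replicate wells show activity change below -50%, luminescence cut by over half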;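 also: luciferase reports HSF-1 transcriptional activity via heat shock element; 0% = median of DMSO wells and -100% = zero luminescence signal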
# Hsp70 act = switches on Hsp70 transcription; HeLa Hsp70 promoter luciferase reporter, luminescence; scaled: vehicle 0, proteasome-inhibitor control 100%; activation, % at 10 µM; 200,000 tested, 0.04% active;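 active = activation above the mean across all tested compounds plus 3 SD, cutoff set per campaign, cut at about 5.5% in these data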;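 also: 100% = MG132 at 30 µM as the positive control and 0% = DMSO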
# T cruzi repl = T. cruzi replication inhibition; 300,000 tested, 1.4% active; AID 1885; inhibition, % (no concentration beside the values); T. cruzi beta-gal in NIH3T3, luminescence, 90 h;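 active = mean inhibition across valid replicates above about 55%, limit read from the data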;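 also: signal also drops with host cell toxicity which is not excluded here; 0% = plate median of DMSO wells and 100% = zero luminescence signal; higher percent means less beta-gal luminescence so fewer parasites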
#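 compound dosing = single 50 nL compound addition per well in DMSO | material = NIH/3T3 host cells with β-galactosidase reporter T. cruzi | input = 5,000 host fibroblasts per well | timing = ≥90 h infection period, 3 h prior cell attachment | read-out basis = percent inhibition of parasite-derived β-gal signal | detection = GalScreen β-gal luminescence, detergent lysis, 60 min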
# Lmaj promast = inhibitors of Leishmania major promastigote growth; Leishmania major promastigotes, resazurin fluorescence viability; inhibition, % at 10 µM; 200,000 tested, 9% active; in the data active = inhibition above about 50%;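 also: promastigotes grown with compound for 44 hours at 28 °C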
# * = called active by the depositor; x = no result shown.
SMILES,HSF-1 act,HSF1 inh,Hsp70 act,T cruzi repl,Lmaj promast
Clc1cccc(Nc2nc(-c3cccnc3)cs2)c1,20,16,0,59*,54*
CCNS(=O)(=O)c1ccc(CCC(=O)NCc2ccc(C)cc2)cc1,11,3,0,18,1
Cc1ccc(C(=O)NCc2n[nH]c(=S)n2-c2ccccc2)cc1[N+](=O)[O-],-18,-2,0,0,-8
Fc1ccccc1CSc1nnc(-c2cnccn2)n1Cc1ccco1,67*,49,0,-5,14
C=CC[n+]1c(-c2ccc(OCC)cc2)csc1NNC(=O)Nc1ccccc1,-27,-17,0,21,-2
COCCn1c(COc2ccc(C)cc2)nc2ccccc21,46,41,0,4,19
COc1ccc(CC(=O)Nc2ccc(C(=O)NCC(C)C)cc2)cc1,3,-1,0,13,54*
COc1ccc(OC)c(C(C(=O)NC2CCCCC2)N(Cc2ccco2)C(=O)c2ccccn2)c1 (stereo not given),15,3,x,9,x
Fc1ccc2nc(C(F)(F)F)cc(N3CCOCC3)c2c1,-14,-8,x,-5,x
N#Cc1ccc(COC(=O)c2cnc3ccccc3n2)cc1,5,-2,x,2,x
Cc1cc(C)c2nc(NNC(=O)c3ccc(S(=O)(=O)N4CCCCC4)cc3)sc2c1,3,4,0,50,89*
CCOCCOc1nc(C)cc(C)c1S(=O)(=O)c1ccccc1C,0,-11,0,3,11
CCSc1nc2sc3c(c2c(=O)[nH]1)CCCC3,8,3,0,-10,-1
Cc1ccc(NC(=O)COC(=O)C2=COCCO2)cc1,4,1,0,-3,-5
CCOc1ccc(NC(=S)N2CCN(CCN3C(=O)c4cccc5cccc(c45)C3=O)CC2)cc1,-17,-20,0,12,71*
CCS(=O)(=O)N1CCCC(C(=O)NCCN2CCC(Cc3ccccc3)CC2)C1 (stereo not given),-7,-11,0,4,90*
C/C(=N\NC(=O)CCCNc1ccccc1)c1ccncc1,8,8,0,-1,-5
CC(O)CNc1ccc(-c2nn(C)c(=O)c3ccccc23)cc1[N+](=O)[O-] (stereo not given),-14,-6,0,0,10
CCCOc1cccc(C(=O)NC(=S)Nc2cccc(NC(=O)c3ccccc3Cl)c2)c1,-3,-7,0,18,97*
N#CCCN(C(=O)CCl)c1cccc(Cl)c1,41,2,0,49,51*
CCOc1ccc(NC(=O)CC2C(=O)N(C)C(=S)N2CCCc2ccccc2)cc1 (stereo not given),17,6,0,55*,78*
Oc1ccccc1-c1cc(-c2ccc(F)cc2)n[nH]1,45,13,x,0,x
COc1cc(NC(=O)COC(=O)c2ccc(C)c(S(=O)(=O)N3CCCCC3)c2)c(C)cc1[N+](=O)[O-],64*,21,0,2,5
Cc1c(CNCCc2ccccc2Cl)c(C(=O)O)c(C)n1-c1ccccc1,-8,-9,x,14,x
O=C(c1cc(Br)c[nH]1)N1CCCCC1,-1,1,x,-11,x
SMILES,HSF-1 act,HSF1 inh,Hsp70 act,T cruzi repl,Lmaj promast
COc1cccc(C(=O)NCC(=O)OCc2ccc(F)cc2Cl)c1,8,3,0,-7,-8
CCCCCCn1c(=O)[nH]c2c(c1=O)CCC2,20,7,x,-3,x
Cc1ccccc1OCC(=O)NCC(=O)N/N=C/c1cccc([N+](=O)[O-])c1,-4,-3,0,-1,4
COc1ccc(CNC(=O)COc2ccc(Br)c(C)c2)cc1,-3,0,x,0,x
CC(O)CNCCCOc1cccc(C(F)(F)F)c1 (stereo not given),-7,-3,0,12,67*
Cc1ccc(S(=O)(=O)NCC(C)n2nc(C)cc2C)cc1 (stereo not given),-9,-6,x,-17,x
Cc1cccc(NC(=S)Nc2ccccn2)c1,58*,30,x,-21,x
CN1CCN(C(CNS(=O)(=O)c2ccc(Cl)cc2)c2cccnc2)CC1 (stereo not given),5,-10,0,44,-1
CCOC(=O)c1ccccc1NC(=O)CSC(C)C(=O)Nc1cc(C)on1 (stereo not given),-1,-4,x,0,x
COc1ccc(C(=O)C(CN2CCOCC2)c2ccccc2)cc1 (stereo not given),-4,3,0,29,101*
CC(Sc1ccccc1)C(=O)N(CCC#N)Cc1cccnc1 (stereo not given),x,x,0,x,7
Cc1ccc(Cl)cc1Nc1nc(-c2sc(NC(=O)c3ccccc3)nc2C)cs1,10,9,0,1,50*
Cc1ccc(S(=O)(=O)Oc2ccccc2/C=N/Nc2ccc(C(=O)O)cc2)cc1,2,3,x,1,x
COc1cc(CNCc2cccnc2)ccc1OCc1ccccc1,14,10,0,-6,96*
O=C(N/N=C1/CC(c2ccccc2)Oc2ccccc21)C1CC1 (stereo not given),3,4,0,-14,44
CS/C(N)=N/N=C/c1cc(C)ccc1O,140*,86,x,-12,x
O=C(Nc1ccc2c(c1)OCO2)C(c1ccc(Cl)cc1)N1CCN(C(=O)c2ccco2)CC1 (stereo not given),32,7,0,3,50*
O=C(NC1CCN(S(=O)(=O)c2ccccc2)CC1)C1CCCCC1,-14,-8,0,-8,-2
Cc1ccc(Nc2nc(N)nc(CN3CCC(C)CC3)n2)c(C)c1,-10,2,0,7,62*
O=C(NN1CCOCC1)c1cc(-c2ccc(Br)cc2)nc2ccccc12,5,6,0,2,58*
Cc1ccc(C)n1NC(=O)c1cccc(Cl)c1,3,-1,0,10,92*
COc1cccc(NC(=S)N(CCC(C)C)C2CCN(C(C)=O)CC2)c1,-82,-76*,x,12,x
CC1=NOC(=O)/C1=C\c1ccc(-c2ccc(Br)cc2C(=O)O)o1,7,-1,0,1,-4
CC1=CC(C)(C)N(S(=O)(=O)c2ccc(C)cc2)c2ccc(C)cc21,17,-10,0,42,100*
CCOC(=O)c1ccc(NC(=O)Cc2coc3cc4c(cc23)CCC4)cc1,5,0,0,54,92*
SMILES,HSF-1 act,HSF1 inh,Hsp70 act,T cruzi repl,Lmaj promast
Clc1cccc(CN2CCC(Cc3ccccc3)CC2)c1,-5,-3,0,18,86*
CCOC(=O)c1cc(C)sc1NC(=O)CSC1=NCCS1,-4,15,x,-7,x
Cc1ccc(-n2nc(C)c3c(C)c(CCC(=O)NCC4CCCO4)c(=O)n(C)c32)cc1 (stereo not given),14,0,x,63*,x
S=C(NCCCN1CCOCC1)Nc1cccc(-c2nnc3n2CCCCC3)c1,11,6,0,-10,-3
O=[N+]([O-])c1c(Nc2ccc(O)cc2)cc(Cl)c2nonc12,132*,122,x,64*,x
Cc1ccc(C)c(NC(=O)C2CCCN2C(=O)NC2CCCCC2)c1 (stereo not given),6,-10,0,-9,-1
